Assay [1] relates to Canis familiaris. In words: Antiarrhythmic effect in coronary artery ligated dogs model at a dose of 5 mg/kg, value noted at end dose. It counts as functional, Canis lupus familiaris, Heart. The method, boiled down:
(§1)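 Coronary-ligated dogs with ventricular arrhythmias. Dosing was 5 mg/kg in 10–20 mL isotonic saline, given as an iv infusion over 5 min. Limb lead II ECG was monitored continuously for up to 6 h. Percent normal sinus beats was scored at control, end of dose, 20 min and 1 h. Values are mean ± SEM for three or more animals, mean ± SD for two.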

The subject of assay [2] is Canis familiaris. The assay is described as follows: Compound was evaluated for the heart rate effect in normal dogs at a dose of 5 mg/kg, administered intravenously and value noted at 1h. The conditions noted are these: route intravenous. The assay is classed as functional, Canis lupus familiaris. The method, boiled down:
(§2)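 Conscious normal dogs, trained and sling-restrained, received the same iv dosing: 5 mg/kg infused over 5 min. Heart rate came from continuous limb lead II ECG at control, end of dose, 20 min and 1 h. Values are mean ± SD for two dogs.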

In assay [3] the test system is Canis familiaris. In words: Antiarrhythmic effect in coronary artery ligated dog model at a dose of 5 mg/kg, administered intravenously and value noted at 1 hr. The following applies: route intravenous. The assay is classed as functional, Canis lupus familiaris, Heart. The method, boiled down: as §1
Assay [4] is filed under the species Canis familiaris. In words: Compound was evaluated for the activity rating. The assay is classed as functional, Canis lupus familiaris. The gist of the method: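 In ligated dogs given 5 mg/kg iv over 5 min, group % normal beats was plotted at end of dose, 20 min and 1 h. The area under this curve minus the control area was divided by the same area for an ideal response (100% normal beats for the whole hour), then multiplied by 100.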

Assay [5] is filed under the species Canis familiaris. In words: Compound was evaluated for the duration of sustained effect; 0.5-2. It counts as functional, Canis lupus familiaris. The gist of the method:
(§3)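 Normal dogs received 5 mg/kg iv over 5 min, with heart rate tracked by continuous ECG. Dogs above 140 beats/min were followed until the rate fell to 140. The sustained effect was rated long (>2 h), moderate (0.5–2 h) or short (<0.5 h).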

Assay [6] relates to Canis familiaris. In words: Compound was evaluated for the heart rate effect in normal dogs at a dose of 5 mg/kg, administered intravenously and value noted at end dose. It counts as functional, Canis lupus familiaris. The conditions noted are these: route intravenous. The method, boiled down:
as §2

Assay [7] has as its system Canis familiaris. In words: Antiarrhythmic effect in coronary artery ligated dogs model at a dose of 5 mg/kg, administered intravenously and value noted at 20 min. The assay is classed as functional, Canis lupus familiaris, Heart. The conditions noted are these: route intravenous. The method, boiled down:
as §1

The species named for assay [8] is Canis familiaris. The assay is described as follows: Compound was evaluated for the degree of tachycardia; 160-199. The assay is classed as functional, Canis lupus familiaris. The method, boiled down: (§4)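 Conscious normal dogs received 5 mg/kg iv over 5 min, with heart rate from limb lead II ECG. Tachycardia was graded as severe (≥200 beats/min), moderate (160–199), slight (<160 after a rise of ≥20) or none (change <20 beats/min).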

For assay [9], the system named is Canis familiaris. In words: Compound was evaluated for the heart rate effect in normal dogs at a dose of 5 mg/kg, administered intravenously and value noted at 20 min. The following applies: route intravenous. The assay is classed as functional, Canis lupus familiaris. The method, boiled down:
as §2

For assay [10], the species on record is Canis familiaris. In words: Compound was evaluated for the duration of sustained effect. It counts as functional, Canis lupus familiaris. The gist of the method:
as §3

Assay [11] is filed under the species Canis familiaris. In words: Compound was evaluated for the degree of tachycardia 160-199. The assay is classed as functional, Canis lupus familiaris. The method, boiled down: as §4
For assay [12], the species on record is Canis familiaris. The assay is described as follows: Compound was evaluated for the degree of tachycardia. The assay is classed as functional, Canis lupus familiaris. The gist of the method: as §4

As to `CC1CCCC(C)N1CCCC(O)(c1ccccc1)C1CCCCC1.Cl` (configuration not stated), the Normal beats in assay [1] turned out to be 98%; in [3], 68%; in assay [7] it was 65%. The Heart rate is on record as 121 beats min-1 in assay [2], 176 beats min-1 in assay [6], 160 beats min-1 in [8] and 152 beats min-1 in assay [9]. Also, in [4], the Activity rating is 66. In [5], this molecule gave a Duration of 0.5 h.
In the case of `CC1CCCC(C)N1CCCC(C#N)(c1ccccc1)c1ccccc1.Cl` (configuration not stated), the Normal beats in [1] is recorded as 90%; in [3], 65%; in [7], 88%. Further, the Heart rate in assay [2] turned out to be 137 beats min-1; in assay [6], 168 beats min-1; in assay [11], 160 beats min-1; in assay [9], 147 beats min-1. Besides, the Activity rating in assay [4] was 82. For the same molecule, in [10], the Duration is above 2 h.
On to `CC1CCCC(C)N1CCCC(c1ccccc1)c1ccccc1.Cl` (configuration not stated), for which the Normal beats stood at 95% in assay [1], 92% in assay [3] and 97% in assay [7]. Also, the Beats/min is listed as 179 in assay [2], 255 in assay [6], 218 in assay [9] and “>=200” in assay [12]. Besides, in assay [4], the Activity rating stood at 94. Also, the Duration in [10] is above 2 h.
